Laboratory results reported in ChEMBL document CHEMBL2034857, “Discovery of the macrocycle (9E)-15-(2-(pyrrolidin-1-yl)ethoxy)-7,12,25-trioxa-19,21,24-triaza-tetracyclo[18.3.1.1(2,5).1(14,18)]hexacosa-1(24),2,4,9,14(26),15,17,20,22-nonaene (SB1578), a potent inhibitor of janus kinase 2/fms-like tyrosine kinase-3 (JAK2/FLT3) for the treatment of rheumatoid …” (J Med Chem, 2012).

How the values were obtained:
[1] = Tmax in BALB/c nude mouse at 50 mg/kg, po; assay type: ADME, organism-based; set-up: dose 50 mg/kg, route oral; conditions: in vivo
How it was run: (§1)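 Single oral dose by gavage as suspension in 0.5% methylcellulose/0.1% Tween 80 (mouse, rat, monkey) or in gelatin capsules (dog). Serial blood samples taken from 0 to 24 h into K3EDTA tubes; plasma stored at −70 °C until analysis. Parameters derived by noncompartmental methods. Rat, dog and monkey n = 3; mouse values estimated from mean concentration-time data, n = 3 mice per time point.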

[2] = system: HL-60; assay: Antiproliferative activity against human HL60 cells expressing FLT3 after 48 hrs by luciferase reporter gene assay; assay type: functional; conditions: HL-60, 48 h
[3] = Half life in human liver microsomes; assay type: ADME, Microsome
[4] = molecular target: T1, Cytochrome P450 1A2 (Homo sapiens, UniProt P05177); assay: Inhibition of CYP1A2 in human liver microsomes using phenacetin as substrate by LC-MS/MS analysis; assay type: ADME, Microsome
T1 sequence (P05177 whole entry): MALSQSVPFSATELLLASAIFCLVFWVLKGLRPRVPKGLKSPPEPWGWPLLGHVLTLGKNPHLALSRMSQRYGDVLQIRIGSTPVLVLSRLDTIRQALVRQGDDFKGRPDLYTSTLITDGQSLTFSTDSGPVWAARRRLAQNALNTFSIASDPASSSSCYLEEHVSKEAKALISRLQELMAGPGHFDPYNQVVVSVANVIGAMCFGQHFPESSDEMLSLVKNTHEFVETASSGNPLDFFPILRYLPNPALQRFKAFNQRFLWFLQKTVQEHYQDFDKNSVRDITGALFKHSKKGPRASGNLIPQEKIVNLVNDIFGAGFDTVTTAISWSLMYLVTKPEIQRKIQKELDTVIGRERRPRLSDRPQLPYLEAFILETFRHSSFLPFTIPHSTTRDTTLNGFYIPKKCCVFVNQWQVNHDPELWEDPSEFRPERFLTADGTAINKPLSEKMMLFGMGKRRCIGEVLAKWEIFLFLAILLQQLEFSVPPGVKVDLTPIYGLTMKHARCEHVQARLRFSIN

[5] = Terminal half life in beagle dog at 5 mg/kg, po; assay type: ADME, organism-based, Canis lupus familiaris; set-up: dose 5 mg/kg, route oral; conditions: in vivo, read-out: beta t1/2 (converted); how it was run: as §1
[6] = Half life in mouse liver microsomes; assay type: ADME, Microsome
[7] = molecular target: Tyrosine-protein kinase JAK1 (Homo sapiens, UniProt P23458); assay: Inhibition of recombinant JAK1 using poly(Glu,Ala,Tyr) as substrate after 2 hrs by luminometric assay
Tyrosine-protein kinase JAK1, sequence (P23458 whole entry): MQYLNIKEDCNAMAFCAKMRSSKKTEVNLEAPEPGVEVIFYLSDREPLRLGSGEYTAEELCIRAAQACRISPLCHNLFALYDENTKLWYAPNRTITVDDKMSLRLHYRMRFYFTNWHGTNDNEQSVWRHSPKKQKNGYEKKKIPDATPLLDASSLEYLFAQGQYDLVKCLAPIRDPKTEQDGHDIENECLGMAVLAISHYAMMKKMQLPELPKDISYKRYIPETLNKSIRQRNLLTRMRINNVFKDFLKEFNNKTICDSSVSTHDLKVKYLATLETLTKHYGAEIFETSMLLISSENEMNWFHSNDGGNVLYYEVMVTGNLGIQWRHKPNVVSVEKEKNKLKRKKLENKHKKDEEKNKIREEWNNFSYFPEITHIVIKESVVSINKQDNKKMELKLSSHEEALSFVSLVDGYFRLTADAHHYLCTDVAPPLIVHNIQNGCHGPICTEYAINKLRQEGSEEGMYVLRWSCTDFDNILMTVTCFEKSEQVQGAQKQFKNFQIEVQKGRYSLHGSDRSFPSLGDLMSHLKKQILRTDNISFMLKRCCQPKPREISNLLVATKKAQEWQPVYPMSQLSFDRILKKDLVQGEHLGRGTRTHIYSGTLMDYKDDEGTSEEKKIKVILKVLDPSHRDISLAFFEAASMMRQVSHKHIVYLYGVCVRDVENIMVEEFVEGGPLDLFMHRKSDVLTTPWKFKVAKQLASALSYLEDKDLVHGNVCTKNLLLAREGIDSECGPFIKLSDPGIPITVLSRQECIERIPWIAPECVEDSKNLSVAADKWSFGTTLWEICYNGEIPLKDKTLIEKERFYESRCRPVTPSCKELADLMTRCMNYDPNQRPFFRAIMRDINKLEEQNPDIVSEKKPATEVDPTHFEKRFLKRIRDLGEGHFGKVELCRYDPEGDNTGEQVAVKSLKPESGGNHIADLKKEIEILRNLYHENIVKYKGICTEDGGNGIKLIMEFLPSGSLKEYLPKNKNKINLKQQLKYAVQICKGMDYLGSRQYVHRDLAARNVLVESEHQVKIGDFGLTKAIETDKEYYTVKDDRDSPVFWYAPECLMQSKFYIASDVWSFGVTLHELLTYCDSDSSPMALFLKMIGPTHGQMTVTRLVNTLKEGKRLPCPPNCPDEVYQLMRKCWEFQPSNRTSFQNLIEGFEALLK

[8] = Half life in mouse liver microsomes at 5 uM; assay type: ADME, Microsome
How it was run: (§2)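 Compound at 5 μM with human, mouse or dog microsomes at 0.87 mg/mL, or rat and monkey microsomes at 1 mg/mL, in 50 mM potassium phosphate pH 7.4 with NADPH regenerating system at 37 °C.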

[9] = Cmax in Wistar rat at 50 mg/kg, po; assay type: ADME, organism-based; set-up: dose 50 mg/kg, route oral; conditions: in vivo
How it was run: (§3)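 Single oral gavage at 50 (mouse, rat), 5 (dog) or 20 (monkey) mg/kg; rodents and monkeys received suspensions in 0.5% methylcellulose/0.1% Tween 80, dogs gelatin capsules. Serial blood taken 0–24 h into K3EDTA, plasma stored at −70 °C. Parameters estimated by noncompartmental analysis, n = 3 per species (mouse values from mean concentration–time data, 3 mice per time point).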

[10] = molecular target: Cytochrome P450 2D6 (Homo sapiens, UniProt P10635); assay: Inhibition of CYP2D6 in human liver microsomes using dextromethorphan as substrate by LC-MS/MS analysis; assay type: ADME, Microsome
Cytochrome P450 2D6, sequence (P10635 whole entry): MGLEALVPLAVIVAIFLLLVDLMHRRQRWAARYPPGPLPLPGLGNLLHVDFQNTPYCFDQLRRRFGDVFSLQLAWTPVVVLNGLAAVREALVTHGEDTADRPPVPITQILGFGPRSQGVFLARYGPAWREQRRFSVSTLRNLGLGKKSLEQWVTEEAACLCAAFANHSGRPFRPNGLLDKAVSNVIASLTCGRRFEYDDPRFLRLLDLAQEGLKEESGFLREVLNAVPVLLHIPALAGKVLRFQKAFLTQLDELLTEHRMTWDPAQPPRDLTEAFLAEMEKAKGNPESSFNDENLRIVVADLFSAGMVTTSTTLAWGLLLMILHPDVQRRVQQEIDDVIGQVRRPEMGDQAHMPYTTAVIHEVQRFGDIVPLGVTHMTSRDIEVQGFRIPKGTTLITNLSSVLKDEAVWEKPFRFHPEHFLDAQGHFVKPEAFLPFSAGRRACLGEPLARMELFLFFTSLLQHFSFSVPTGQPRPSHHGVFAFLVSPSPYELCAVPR

[11] = AUC (0 to infinity) in beagle dog at 5 mg/kg, po; assay type: ADME, organism-based, Canis lupus familiaris; set-up: time infinity, dose 5 mg/kg, route oral; conditions: plasma; how it was run: as §3
[12] = Tmax in beagle dog at 5 mg/kg, po; assay type: ADME, organism-based, Canis lupus familiaris; set-up: dose 5 mg/kg, route oral; conditions: in vivo; how it was run: as §1
[13] = Oral bioavailability in beagle dog at 5 mg/kg; assay type: ADME, organism-based, Canis lupus familiaris; conditions: in vivo; how it was run: as §3
[14] = Terminal half life in Wistar rat at 50 mg/kg, po; assay type: ADME, organism-based; set-up: dose 50 mg/kg, route oral; conditions: in vivo, read-out: beta t1/2 (converted); how it was run: as §1
[15] = Tmax in rhesus monkey at 20 mg/kg, po; assay type: ADME, organism-based, Macaca mulatta; set-up: dose 20 mg/kg, route oral; conditions: in vivo; how it was run: as §1
[16] = Terminal half life in BALB/c nude mouse at 50 mg/kg, po; assay type: ADME, organism-based; set-up: dose 50 mg/kg, route oral; conditions: in vivo, read-out: beta t1/2 (converted); how it was run: as §1
[17] = Oral bioavailability in rhesus monkey at 20 mg/kg; assay type: ADME, organism-based, Macaca mulatta; conditions: in vivo; how it was run: as §3
[18] = system: Mus musculus; assay: Antiarthritic activity in B10/R3 mouse immunized with bovine type2 collagen in Freund's complete adjuvant assessed as inhibition of increase in clinical arthritic scores at 105 mg/kg, po administered bid for 10 days measured for 10 days; assay type: functional; conditions: B10/R3, 240 h
[19] = system: BaF3; assay: Antiproliferative activity against mouse BAF3 cells expressing JAK2 V617F mutant after 48 hrs by luciferase reporter gene assay; assay type: functional; conditions: BaF3, 48 h
[20] = Cmax in BALB/c nude mouse at 50 mg/kg, po; assay type: ADME, organism-based; set-up: dose 50 mg/kg, route oral; conditions: in vivo; how it was run: as §3
[21] = Half life in rat liver microsomes at 5 uM; assay type: ADME, Microsome; how it was run: as §2
[22] = molecular target: Voltage-gated inwardly rectifying potassium channel KCNH2 (Homo sapiens, UniProt Q12809); assay: Displacement of dofetilide from human ERG
Voltage-gated inwardly rectifying potassium channel KCNH2, sequence (Q12809 whole entry): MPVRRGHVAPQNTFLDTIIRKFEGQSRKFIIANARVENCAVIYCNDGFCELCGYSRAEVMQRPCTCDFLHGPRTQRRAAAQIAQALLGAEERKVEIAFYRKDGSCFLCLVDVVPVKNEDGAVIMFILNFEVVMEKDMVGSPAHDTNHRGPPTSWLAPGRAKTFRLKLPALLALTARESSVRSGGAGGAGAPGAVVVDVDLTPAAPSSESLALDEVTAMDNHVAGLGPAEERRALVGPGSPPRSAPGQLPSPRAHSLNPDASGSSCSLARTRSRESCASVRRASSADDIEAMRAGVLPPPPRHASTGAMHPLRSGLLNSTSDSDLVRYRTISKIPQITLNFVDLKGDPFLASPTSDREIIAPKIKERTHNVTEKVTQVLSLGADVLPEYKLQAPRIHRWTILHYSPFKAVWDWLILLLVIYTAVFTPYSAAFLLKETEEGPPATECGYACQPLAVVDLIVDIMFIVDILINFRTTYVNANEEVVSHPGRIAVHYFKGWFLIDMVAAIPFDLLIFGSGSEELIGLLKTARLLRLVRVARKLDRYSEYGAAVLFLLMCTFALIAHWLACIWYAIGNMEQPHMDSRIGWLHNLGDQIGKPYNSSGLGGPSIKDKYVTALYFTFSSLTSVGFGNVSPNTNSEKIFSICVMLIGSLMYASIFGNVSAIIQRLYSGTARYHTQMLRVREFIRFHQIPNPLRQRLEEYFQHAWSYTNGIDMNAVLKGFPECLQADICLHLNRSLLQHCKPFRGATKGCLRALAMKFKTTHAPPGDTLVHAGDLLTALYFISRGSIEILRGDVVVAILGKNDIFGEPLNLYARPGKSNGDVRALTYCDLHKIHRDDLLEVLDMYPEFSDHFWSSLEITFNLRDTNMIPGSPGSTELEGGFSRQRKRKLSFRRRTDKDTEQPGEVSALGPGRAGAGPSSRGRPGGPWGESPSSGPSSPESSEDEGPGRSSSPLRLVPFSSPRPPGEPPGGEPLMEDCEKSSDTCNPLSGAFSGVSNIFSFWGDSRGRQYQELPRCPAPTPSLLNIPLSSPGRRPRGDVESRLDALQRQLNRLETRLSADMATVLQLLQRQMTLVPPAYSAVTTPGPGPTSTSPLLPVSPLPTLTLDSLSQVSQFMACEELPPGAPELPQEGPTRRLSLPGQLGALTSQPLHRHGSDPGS

[23] = Oral bioavailability in BALB/c nude mouse at 50 mg/kg; assay type: ADME, organism-based; conditions: in vivo; how it was run: as §3
[24] = molecular target: Tyrosine-protein kinase JAK2 (Homo sapiens, UniProt O60674); assay: Inhibition of recombinant JAK2 using poly(Glu,Ala,Tyr) as substrate after 2 hrs by luminometric assay
Tyrosine-protein kinase JAK2, sequence (O60674 whole entry): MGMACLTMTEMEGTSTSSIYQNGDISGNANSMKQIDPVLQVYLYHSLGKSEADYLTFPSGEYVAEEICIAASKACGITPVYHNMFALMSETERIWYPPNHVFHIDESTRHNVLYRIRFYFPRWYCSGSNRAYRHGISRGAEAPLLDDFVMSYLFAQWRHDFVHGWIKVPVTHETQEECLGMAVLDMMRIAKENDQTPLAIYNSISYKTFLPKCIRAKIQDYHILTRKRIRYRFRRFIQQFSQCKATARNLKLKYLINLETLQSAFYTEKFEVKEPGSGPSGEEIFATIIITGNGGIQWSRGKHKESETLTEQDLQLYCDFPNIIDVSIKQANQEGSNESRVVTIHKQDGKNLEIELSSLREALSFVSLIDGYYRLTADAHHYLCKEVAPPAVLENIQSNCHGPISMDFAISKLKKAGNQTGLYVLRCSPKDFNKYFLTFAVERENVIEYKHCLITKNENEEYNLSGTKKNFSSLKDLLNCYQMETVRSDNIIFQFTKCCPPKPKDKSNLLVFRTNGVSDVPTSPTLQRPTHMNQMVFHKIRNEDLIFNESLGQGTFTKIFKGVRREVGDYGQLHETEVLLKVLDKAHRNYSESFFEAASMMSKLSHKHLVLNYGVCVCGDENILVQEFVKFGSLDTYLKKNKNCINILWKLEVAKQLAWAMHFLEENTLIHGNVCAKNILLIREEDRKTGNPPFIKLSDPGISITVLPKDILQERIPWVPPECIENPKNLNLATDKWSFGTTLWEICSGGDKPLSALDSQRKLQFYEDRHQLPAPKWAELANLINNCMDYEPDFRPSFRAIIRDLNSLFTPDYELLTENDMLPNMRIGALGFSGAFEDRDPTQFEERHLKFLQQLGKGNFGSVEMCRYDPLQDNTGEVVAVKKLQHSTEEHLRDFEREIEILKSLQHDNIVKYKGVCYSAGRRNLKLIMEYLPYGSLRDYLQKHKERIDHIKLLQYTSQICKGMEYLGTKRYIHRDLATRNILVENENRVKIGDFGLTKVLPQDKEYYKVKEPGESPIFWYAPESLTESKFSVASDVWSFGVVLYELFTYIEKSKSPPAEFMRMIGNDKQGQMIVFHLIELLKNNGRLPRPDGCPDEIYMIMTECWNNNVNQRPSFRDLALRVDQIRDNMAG

[25] = Antiproliferative activity against human SET2 cells expressing JAK2 V617F mutan; assay type: functional, cell-based; conditions: SET-2
[26] = Efflux ratio of apparent permeability across human Caco2 cells at 10 uM after 120 mins by LC-MS/MS analysis; assay type: ADME, cell-based; conditions: Caco-2
How it was run: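 Caco-2 monolayers (passage 40–60) seeded at 1 × 10⁵ cells/cm², used on day 20; HBSS pH 7.4 with 25 mM HEPES and 4.45 mM glucose, 37 °C, 5% CO₂; 10 μM final (1% DMSO) dosed apical or basolateral, 120 min; both compartments quantified by LC-MS/MS; duplicate; reference compounds as controls; monolayer integrity by lucifer yellow permeation.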

[27] = Plasma protein binding in human at 1000 ng/mL by equilibrium dialysis; assay type: ADME, cell-free; conditions: read-out: PPB
How it was run: (§4)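 Equilibrium dialysis of plasma (mouse, rat, dog, monkey, human) spiked to 1000 ng/mL final against PBS, 4 h at 37 °C; buffer side extracted with MTBE in triplicate and analyzed by LC-MS/MS.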

[28] = Cmax in rhesus monkey at 20 mg/kg, po; assay type: ADME, organism-based, Macaca mulatta; set-up: dose 20 mg/kg, route oral; conditions: in vivo; how it was run: as §3
[29] = molecular target: Cytochrome P450 2C19 (Homo sapiens, UniProt P33261); assay: Inhibition of CYP2C19 in human liver microsomes using omeprazole as substrate by LC-MS/MS analysis; assay type: ADME, Microsome
Cytochrome P450 2C19, sequence (P33261 whole entry): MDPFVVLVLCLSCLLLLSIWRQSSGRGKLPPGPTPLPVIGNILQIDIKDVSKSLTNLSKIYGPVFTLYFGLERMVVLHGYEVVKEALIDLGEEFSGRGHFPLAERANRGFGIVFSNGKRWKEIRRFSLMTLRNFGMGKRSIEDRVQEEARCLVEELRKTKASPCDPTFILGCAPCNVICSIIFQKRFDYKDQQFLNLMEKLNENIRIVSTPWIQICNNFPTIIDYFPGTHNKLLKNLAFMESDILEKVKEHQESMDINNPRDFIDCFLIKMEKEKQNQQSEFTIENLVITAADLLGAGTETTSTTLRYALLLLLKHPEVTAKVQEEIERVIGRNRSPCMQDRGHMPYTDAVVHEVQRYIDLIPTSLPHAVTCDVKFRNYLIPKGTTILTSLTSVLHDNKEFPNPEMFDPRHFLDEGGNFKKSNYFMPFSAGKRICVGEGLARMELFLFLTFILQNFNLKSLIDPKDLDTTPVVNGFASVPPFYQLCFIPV

[30] = Half life in rhesus monkey live microsomes at 5 uM; assay type: ADME, Macaca mulatta; conditions: liver microsomes; how it was run: as §2
[31] = Plasma protein binding in dog at 1000 ng/mL by equilibrium dialysis; assay type: ADME, cell-free, Canis lupus familiaris; conditions: read-out: PPB (converted); how it was run: as §4
[32] = Terminal half life in rhesus monkey at 20 mg/kg, po; assay type: ADME, organism-based, Macaca mulatta; set-up: dose 20 mg/kg, route oral; conditions: in vivo, read-out: beta t1/2 (converted); how it was run: as §1
[33] = AUC (0 to infinity) in Wistar rat at 50 mg/kg, po; assay type: ADME, organism-based; set-up: dose 50 mg/kg, route oral, time infinity; conditions: plasma; how it was run: as §3
[34] = Plasma protein binding in mouse at 1000 ng/mL by equilibrium dialysis; assay type: ADME, cell-free; conditions: read-out: PPB (converted); how it was run: as §4
[35] = Plasma protein binding in rat at 1000 ng/mL by equilibrium dialysis; assay type: ADME, cell-free; conditions: read-out: PPB (converted); how it was run: as §4
[36] = molecular target: Macrophage colony-stimulating factor 1 receptor (Homo sapiens, UniProt P07333); assay: Inhibition of c-fms

Question: Which results are given for `C1=C2COC/C=C/COCc3cc(ccc3OCCN3CCCC3)Nc3nccc(n3)C(=C1)O2` (mixture of isomers) [CT-1578]?
Answer: Tmax [1]: 0.5 h; GI50 [2]: 0.85 µM; half-life [3]: > 1 h; IC50 [4]: > 10 µM; half-life [5]: 1.5 h; half-life [6]: 0.45 h; IC50 [7]: 2.7 µM; half-life at 5 µM [8]: > 1 h; Cmax [9]: 0.231 µg/mL; IC50 [10]: > 10 µM; AUC(0-inf) [11]: 0.096 µg·h/mL; Tmax [12]: 3 h; bioavailability [13]: 6%; half-life [14]: 3.6 h; Tmax [15]: 2 h; half-life [16]: 0.8 h; bioavailability [17]: 32%; inhibition in vivo at 105 mg/kg [18]: 23%; GI50 [19]: 0.25 µM; Cmax [20]: 1.23 µg/mL; half-life at 5 µM [21]: > 1 h; IC50 [22]: > 10 µM; bioavailability [23]: 34%; IC50 [24]: 0.046 µM; IC50 [25]: 0.246 µM; efflux ratio at 2 h, 10 µM [26]: 1.1; fraction unbound at 1000 ng/mL [27]: 0.01; Cmax [28]: 1.98 µg/mL; IC50 [29]: 1.4 µM; half-life at 5 µM [30]: 0.383 h; fraction unbound at 1000 ng/mL [31]: 0.127; half-life [32]: 1.1 h; AUC(0-inf) [33]: 1.5 µg·h/mL; fraction unbound at 1000 ng/mL [34]: 0.127; fraction unbound at 1000 ng/mL [35]: 0.127; IC50 [36]: 0.069 µM
